# Reference: ChEMBL document CHEMBL3102806, “1,2,4-Triazole/oxime hybrids as new strategy for nitric oxide donors: Synthesis, anti-inflammatory, ulceroginicity and antiproliferative activities” (Eur J Med Chem, 2014)
# Tests used:
# Type in all cases: functional
# NCI-H23 = experiment: Growth inhibition of human NCI-H23 cells after 48 hrs by sulforhodamine B assay; conditions: NCI-H23, 48 h
# Outline: (§1)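 NCI 60-cell-line panel (nine tumour subpanels), five-dose format: 10-fold dilutions from 10^-4 to 10^-8 M, 48 h continuous exposure, SRB protein stain. Percent growth at each level is derived from time-zero, untreated control and treated absorbances. GI50 is the concentration where [(Ti−Tz)/(C−Tz)]×100 = 50. Values outside the tested range are reported as above or below the limit.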
# 786-0 = experiment: Growth inhibition of human 786-0 cells after 48 hrs by sulforhodamine B assay; conditions: 786-0, 48 h
# Outline: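 NCI full ~60 cell line panel. Five 10-fold concentrations from 10^-4 to 10^-8 M, 48 h continuous exposure, SRB protein read-out. Time-zero, control and treated absorbances give percentage growth. GI50 is the concentration where [(Ti−Tz)/(C−Tz)]×100 = 50; TGI is where Ti = Tz; LC50 is where [(Ti−Tz)/Tz]×100 = −50.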
# MCF7 = experiment: Growth inhibition of human MCF7 cells after 48 hrs by sulforhodamine B assay; conditions: MCF7, 48 h; outline: as §1
# [1] = read-out: LC50 (the source's name)
smiles,measurement,setting,value
COc1ccc(-c2nnc(SCC(=O)Nc3ccc(/C(C)=N/O)cc3)n2-c2ccccc2)cc1OC,GI50,NCI-H23,12.9 µM
same,TGI,NCI-H23,> 100 µM
same,CC50,NCI-H23; [1],> 100 µM
same,GI50,786-0,14.9 µM
same,TGI,786-0,> 100 µM
same,CC50,786-0; [1],> 100 µM
same,GI50,MCF7,> 100 µM
same,TGI,MCF7,> 100 µM
same,CC50,MCF7; [1],> 100 µM
